Source: PubChem BioAssay (Sanford-Burnham Center for Chemical Genomics)
LMPTP block – LMPTP phosphatase inhibitors, primary screen, biochemical, fluorescence intensity, uHTS. inhibition, % at 20 µM. recombinant LMPTP-A, OMFP fluorogenic substrate. actives 0.22% (n = 360,000). AID 651560, 2012. Low molecular weight phosphotyrosine protein phosphatase (Homo sapiens), P24666;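 active means compounds that cut the enzyme signal by at least half of the control window in the single-dose screen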
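Assay system: LMPTP-A phosphatase enzyme | Input: 0.625 nM enzyme | Also added: Fluorogenic phosphatase substrate OMFP at 400 µM final | Compound dosing: One test concentration per compound, 20 µM, with 3% DMSO overall | Schedule: 50 min enzyme reaction at room temperature, protected from light | Signal: Fluorescence intensity | Benchmarks: no-enzyme and uninhibited controls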
STEP inh – STEP phosphatase inhibitors, primary screen, biochemical, fluorescence intensity, uHTS; inhibition, % at 20 µM; actives 0.25% (n = 360,000); AID 588621, 2011; recombinant STEP, OMFP fluorogenic substrate;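 active means inhibition at 20 µM, scaled per plate between control wells, above about 37%, limit read from the data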
Target sequence (P54829 whole entry, looked up): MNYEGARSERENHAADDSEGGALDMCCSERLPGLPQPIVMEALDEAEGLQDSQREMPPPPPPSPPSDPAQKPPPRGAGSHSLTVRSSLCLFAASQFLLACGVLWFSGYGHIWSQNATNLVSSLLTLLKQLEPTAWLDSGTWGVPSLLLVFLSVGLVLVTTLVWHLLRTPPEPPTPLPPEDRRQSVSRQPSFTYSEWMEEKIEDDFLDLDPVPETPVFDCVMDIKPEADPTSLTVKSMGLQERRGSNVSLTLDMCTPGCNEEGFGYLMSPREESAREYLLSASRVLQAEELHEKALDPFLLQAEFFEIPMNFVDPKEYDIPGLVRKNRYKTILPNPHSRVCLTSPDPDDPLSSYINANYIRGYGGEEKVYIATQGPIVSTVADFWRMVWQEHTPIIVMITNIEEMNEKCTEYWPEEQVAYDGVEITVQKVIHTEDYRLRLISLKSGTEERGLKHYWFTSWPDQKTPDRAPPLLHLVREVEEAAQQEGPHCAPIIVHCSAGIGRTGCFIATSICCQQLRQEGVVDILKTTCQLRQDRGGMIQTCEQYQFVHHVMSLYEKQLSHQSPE
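Assay system: isolated STEP enzyme / Timing: 20 min at room temperature, dark / Doses: 20 µM, 1% DMSO / Technique: fluorescence intensity, excitation 480 nm, emission 540 nm / Reagent: fluorogenic phosphatase substrate OMFP at 25 µM final / Measure: percent inhibition scaled to no-enzyme and uninhibited-enzyme controls, plate-pattern corrected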
SUMO1 PPI mod – modulators of SUMO1 protein-protein interactions, primary screen, biochemical, uHTS. SUMO1 binding to a labelled peptide, TR-FRET, 1 h. inhibition, % at 20 µM. actives 0.33% (n = 360,000). AID 602429, 2012; in the data active means inhibition above about 37%
Target sequence (P63165 whole entry, looked up): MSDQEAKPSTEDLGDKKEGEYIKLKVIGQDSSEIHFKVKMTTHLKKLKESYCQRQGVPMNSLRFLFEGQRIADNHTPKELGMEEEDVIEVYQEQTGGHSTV
Scp1 inh – Scp-1 phosphatase inhibitors, primary screen, biochemical, colorimetric, uHTS | actives 0.88% (n = 340,000) | inhibition, % at 20 µM | Carboxy-terminal domain RNA polymerase II polypeptide A small phosphatase 1 (Homo … | Recombinant Scp1, phosphopeptide, malachite green phosphate absorbance | AID 493091, 2011;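 active means inhibition above about 50% at 20 µM, limit read from the data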
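Test system: SCP-1 phosphatase catalytic domain, residues 76-261 | Compound dosing: One concentration, 20 µM, with 1.0% DMSO | Schedule: 45 min room-temperature reaction, 5 min colour, 30 min stabiliser | Detection: Absorbance at 630 nm | Read-out basis: % inhibition of SCP-1 phosphate liberation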
FAS TE block – FAS thioesterase domain inhibitors, primary screen, biochemical, fluorescence intensity, uHTS. Fatty acid synthase (Homo sapiens), P49327. recombinant FAS-TE, OMFH fluorogenic substrate, fluorescence endpoint. inhibition, % at 15 µM. actives 0.67% (n = 360,000);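 active means compounds whose normalised, plate-corrected inhibition of enzyme fluorescence in the single-dose primary screen is 50% or more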
Each line names hits and unclear results; the compound was inactive in the other large screens. Shown are actives, neighbours in structure and some others; about 1.9% of the full set was active somewhere.

COc1cc(/C=C(\C#N)C(=O)NCc2ccccc2)ccc1OCc1ccc(C(=O)O)cc1	none
CCOc1cc(/C=C2\C(=O)N(c3ccc(C(N)=O)cc3)N=C2C)ccc1OC(=O)c1cccs1	SUMO1 PPI mod 74.5
CCC(=O)c1ccc(N2CCN(C(=O)c3cc([N+](=O)[O-])ccc3N3CCN(C)CC3)CC2)c(F)c1	FAS TE block 70
CN1C(=O)/C(=C/c2ccccc2OCc2ccc(C(=O)O)cc2)NC1=S	none
O=S(=O)(NCc1csc(-c2cccnc2)n1)c1ccc(Br)cc1	none
Cc1cc(C)c2c(N)c(C(=O)Nc3ccc([N+](=O)[O-])cc3)sc2n1	SUMO1 PPI mod 44
COc1cccc2c1[C@@H]1CN(CCCCn3c(=O)[nH]c4c(sc5ncc(-c6ccccc6)nc54)c3=O)C[C@@H]1CO2	LMPTP block 67.5
COC(=O)C1C2C=CC(C3CC23)C1C(=O)OCC(=O)c1ccc(OC)cc1 (configuration not stated)	none
O=C(O)c1ccc(S(=O)(=O)/N=C2\C=C(Nc3ccccc3F)C(=O)c3ccccc32)cc1	SUMO1 PPI mod 75
O=C(CCn1cnc(-c2ccccc2)c1-c1ccccc1)N/N=C/c1ccc(O)cc1	none
C[n+]1ccccc1/C=C/c1ccccc1Cl	Scp1 inh 98.2
Cc1ccc(CN2CCC(C)(Oc3ccc(Cl)cc3)C2)cc1 (configuration not stated)	none (no result: Scp1 inh)
CN(C)c1ccc(NC(=S)c2ccc3ccccc3n2)cc1	STEP inh 68
COC(=O)[C@]1(CC(C)C)N[C@H](c2ccc(-c3ccc(Cl)c(Cl)c3)cc2)[C@@H]2C(=O)N(C)C(=O)[C@@H]21	FAS TE block 61
Cc1ccc(C)c(NC(=S)c2ccc3ccccc3n2)c1	none
O=C(OCCNc1nc(-c2ccccc2)nc2ccccc12)c1ccncc1	LMPTP block 62
CCNC(=S)N1CCC(C(O)(c2ccccc2)c2ccccc2)CC1	none
O=C(O)c1cccc(N2C(=O)/C(=C/c3ccc(SCc4ccc(Cl)cc4)o3)SC2=S)c1	SUMO1 PPI mod 70, Scp1 inh 70
O=C(N/N=C/c1ccc(F)cc1)c1cc(-c2ccco2)nc2ccccc12	LMPTP block 61, Scp1 inh 81
CC1=NN(c2ccc(C(=O)O)cc2)C(=O)/C1=C\c1ccc(OC(=O)c2cccs2)cc1	Scp1 inh 51.8
COc1ccccc1NC(=O)NCCN1CCCCC1	none
COc1cccc(/C=N/NC(=O)C(=O)N/N=C/c2cccc(OC)c2O)c1O	none
CSCC[C@@H](CO)NC(=O)[C@H]1O[C@@H](n2ccc(N)nc2=O)[C@H](O)[C@@H]1O	none (no result: Scp1 inh)
O=C(NCCc1ccc([N+](=O)[O-])cc1)c1ccccc1	none
O=C(NCCOc1ccccc1)c1ccccc1[N+](=O)[O-]	none
COc1ccc(N2CCN(S(=O)(=O)c3ccc(C(=O)NC4CCCC4)cc3)CC2)cc1	SUMO1 PPI mod 51
COc1ccc(NS(=O)(=O)c2cccc(C(=O)NCc3cccnc3)c2)cc1	none
O=C1NC[C@H](CCCCN2C[C@H](Cc3ccc(O)cc3)N(CCc3ccccc3)C(=O)C2=O)N(CCC2CCCCC2)C1=O	none (no result: STEP inh, Scp1 inh)
Cc1c(Br)c(O)c(Br)c(O)c1/C=N/n1c(-c2ccccc2)n[nH]c1=S	Scp1 inh 89.7
CN1C(=O)/C(=C/c2ccc(-c3ccccc3[N+](=O)[O-])o2)SC1=Nc1ccc(Cl)c(C(=O)O)c1	SUMO1 PPI mod 39
O=S(=O)(Nc1c(S(=O)(=O)c2ccccc2)c2nc3ccccc3nc2n1C1CCCCC1)c1ccccc1	SUMO1 PPI mod 50
CCN(CC)c1ccc(C(NC(C)=O)NC(C)=O)cc1	none
C=C(C)CNC(=S)N1CCN(C(c2ccccc2)c2ccccc2)CC1	SUMO1 PPI mod 44
Cc1cc(C)cc(NC(=O)c2ccc(CNc3c(N4CCCC4)c(=O)c3=O)cc2)c1	SUMO1 PPI mod 51
COc1ccc(-c2csc(N3CCN(c4cc(C)nc5ccccc45)CC3)n2)cc1OC	LMPTP block 84
Cc1cccc(N=C2NC(=O)/C(=C/C=C/c3ccco3)S2)c1C	SUMO1 PPI mod 40.2, Scp1 inh 65.9
Cc1ccc(Cn2c(=N)c(S(=O)(=O)c3ccc(Br)cc3)cc3c(=O)n4ccccc4nc32)cc1	none
CCOC(=O)Cc1csc(SCn2nnc3ccccc3c2=O)n1	none
O=C(O)c1cccc2[nH]c(C(F)(F)F)nc12	none
O=C(NCc1cccnc1)C1C2C=CC(C2)C1C(=O)Nc1cccc(C(F)(F)F)c1 (configuration not stated)	SUMO1 PPI mod 40 (no result: Scp1 inh)
C#CCOCCOCCOCCNc1nc(N2CCN(C(=O)CCCCCCCCCCNC(=O)[C@@H](CCSC)n3cc(CCO)nn3)CC2)nc(N2CCN(C(=O)CCCCCCCCCCNC(=O)[C@H]([C@@H](C)CC)n3cc(CCCCN=C(N)N)nn3)CC2)n1	SUMO1 PPI mod 90.3
CN1C(=O)/C(=N\OC(=O)c2cccc3ccccc23)c2ccccc21	none
N=C1/C(=C\c2ccc(-c3cccc(C(=O)O)c3)o2)C(=O)N=C2SC=C(c3ccccc3)N12	LMPTP block 80, SUMO1 PPI mod 89, Scp1 inh 72
O=C(CN(C(=O)CCC(=O)Nc1ccccn1)c1ccccc1F)NCc1ccc2c(c1)OCO2	none
CCOc1cc(/C=C(/C#N)C(=O)Nc2ccc(OC)cc2)ccc1OCc1ccc(C(=O)O)cc1	LMPTP block 80.3
CC(=O)Oc1cc(C(=O)OCC(=O)NC23CC4CC(CC(C4)C2)C3)cc(OC(C)=O)c1OC(C)=O	Scp1 inh 70
CC1=C(C(=O)N2CCCCCC2)CC(CC(=O)NC2CCCC2)C(=O)N1Cc1ccc(C(C)(C)C)cc1 (configuration not stated)	none (no result: STEP inh, Scp1 inh)
N#C/C(=C\c1ccc(O)c(O)c1)C(=O)Nc1cccc2ncccc12	LMPTP block 66
CN(c1ccccc1)S(=O)(=O)c1cccc(NC(=O)CCNC(=O)c2ccccc2)c1	none
Nc1c(/C=C2/C=CC(=O)C(O)=C2)c(=O)nc2sc(CC(=O)N3CCOCC3)nn12	Scp1 inh 71
N#CCC(=O)Nc1ccc(C(=O)OCC(=O)c2ccc3c(c2)NC(=O)CO3)cc1	SUMO1 PPI mod 84
CCCc1nc2c3ccccc3ccn2c1Cc1cccc(F)c1	none (no result: Scp1 inh)
CC(=O)Oc1ccccc1/C=C/c1ccc2ccccc2[n+]1C	none
